One experiment has as its system NCI-H460. The experiment is described as follows: Cytotoxicity against human NCI-H460 cells after 48 hrs. In kind it is functional, cell-based. As to conditions: NCI-H460, 48 h.
The next experiment concerns HL-60. Put plainly: Cytotoxicity against human HL60 cells after 48 hrs. As to conditions: HL-60, 48 h. It is filed as functional, cell-based. The procedure, abridged:
(§1)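 MTT viability assay on log-phase cells at 37 °C, exposed to compound or DMSO vehicle for 48 h. MTT (1 mg/mL in PBS) was then added for 2 h, and absorbance was read at 570 nm with 630 nm correction. IC50 is the concentration giving 50% proliferation inhibition. Cells were cultured in 5% CO2: HL-60 in RPMI-1640 with 10% FBS; Hep3B in DMEM/F12 with 10% FBS; Detroit 551 in DMEM with 10% FBS.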

The next experiment concerns Detroit 551. The experiment is described as follows: Cytotoxicity against human Detroit 551 cells after 48 hrs. As to conditions: Detroit 551, 48 h. It is filed as cell-based. The procedure, abridged: as §1
Experiment [1] can be described thus: Cytotoxicity against human Hep3B cells after 48 hrs. In kind it is functional, cell-based, Hep 3B2. The procedure, abridged:
as §1

Experiment [2] addresses T1, Tubulin (Homo sapiens) (UniProt P68371+Q9H4B7+P0DPH7+P68366+Q13509+Q71U36+P04350+Q3ZCM7+P07437+P68363+Q9BQE3+Q6PEY2+Q13885+Q9BVA1+Q9BUF5). The experiment is described as follows: Inhibition of tubulin polymerization in human NCI-H522 cells assessed as alpha-tubulin accumulation in cytoskeletal fraction at 100 nM after 24 hrs by Western blot analysis. In kind it is cell-based. The procedure, abridged:
(§2)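 NCI-H522 cells were exposed for 24 h to compound (10, 30 or 100 nM) or DMSO vehicle. They were then lysed 5 min at 37 °C in hypotonic buffer (1 mM MgCl2, 2 mM EGTA, 0.5% NP-40, protease inhibitors, 20 mM Tris-HCl pH 6.8) and centrifuged at 15,000 × g for 10 min at 25 °C. α- and β-tubulin were assessed in the cytoskeletal fraction.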
On the technique in general: A western blot detects proteins with antibodies after separation by electrophoresis.

The target of the next experiment is Tubulin (Sus scrofa) (UniProt P02554+P02550). As to conditions: 1 uM.
Chain of Tubulin (Sus scrofa) (P02550 whole entry, looked up): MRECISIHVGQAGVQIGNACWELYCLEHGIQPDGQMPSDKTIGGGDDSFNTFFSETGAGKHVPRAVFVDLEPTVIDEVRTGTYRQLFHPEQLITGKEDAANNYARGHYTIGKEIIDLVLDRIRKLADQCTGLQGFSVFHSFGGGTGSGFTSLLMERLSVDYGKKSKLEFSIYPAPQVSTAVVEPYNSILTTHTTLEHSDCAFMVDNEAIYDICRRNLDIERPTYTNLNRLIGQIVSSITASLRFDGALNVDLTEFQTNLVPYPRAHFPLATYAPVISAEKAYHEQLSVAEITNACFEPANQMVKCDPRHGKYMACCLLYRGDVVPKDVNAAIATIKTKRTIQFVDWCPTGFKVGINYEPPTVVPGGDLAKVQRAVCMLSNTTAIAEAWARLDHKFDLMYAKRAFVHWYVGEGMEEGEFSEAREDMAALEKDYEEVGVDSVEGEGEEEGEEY
Chain of Tubulin (Sus scrofa) (P02554 whole entry, looked up): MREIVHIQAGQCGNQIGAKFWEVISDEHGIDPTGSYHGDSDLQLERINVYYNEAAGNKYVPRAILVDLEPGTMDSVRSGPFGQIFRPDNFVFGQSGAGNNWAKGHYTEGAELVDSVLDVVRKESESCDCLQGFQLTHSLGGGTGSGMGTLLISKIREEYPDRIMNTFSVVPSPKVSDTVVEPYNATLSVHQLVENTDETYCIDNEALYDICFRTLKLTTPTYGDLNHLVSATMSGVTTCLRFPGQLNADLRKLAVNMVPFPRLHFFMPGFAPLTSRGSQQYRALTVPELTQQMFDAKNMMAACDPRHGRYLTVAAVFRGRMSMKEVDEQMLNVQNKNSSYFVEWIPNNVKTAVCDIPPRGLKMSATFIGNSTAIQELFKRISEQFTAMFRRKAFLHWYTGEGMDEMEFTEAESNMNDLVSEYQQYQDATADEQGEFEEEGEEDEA
Experiment [3] addresses T1, Tubulin (Homo sapiens). Put plainly: Inhibition of tubulin polymerization in human NCI-H522 cells assessed as beta-tubulin accumulation in cytoskeletal fraction at 100 nM after 24 hrs by Western blot analysis. It is filed as cell-based. The procedure, abridged: as §2

Activity calls are given as the source filed them. The rule behind the calls is not given here.

What is called IC50 is the point on the concentration scale where inhibition reaches its midpoint. High values mean a need for much substance, low ones inhibition by little substance. As to `COc1cccc(-c2cc(O)c3cc4c(cc3n2)OCO4)c1`, the concentration for half-maximal inhibition (IC50) in the experiment on NCI-H460 turned out to be 0.2 µM; in the experiment with HL-60, 0.08 µM; in the experiment on Detroit 551, 4.77 µM; in experiment [1] it was 0.08 µM.
As for `COc1cc(O)cc(-c2cc(=O)c3cc(N4CCOCC4)ccc3[nH]2)c1`, the half-inhibitory concentration (IC50) in the experiment with NCI-H460 was above 100 µM; in the experiment on HL-60 it was 3.9 µM; in the experiment on Detroit 551 it was above 100 µM; in experiment [1], 6.03 µM.
With `O=c1cc(-c2cc(O)cc(O)c2)[nH]c2ccc(N3CCCC3)cc12`, the half-maximal inhibitory concentration (IC50) in the experiment with NCI-H460 was 13.9 µM; in the experiment with HL-60 it was 0.34 µM; in the experiment on Detroit 551 it was above 25 µM; in experiment [1], 1.58 µM.
As for `Oc1cccc(-c2cc(O)c3cc4c(cc3n2)OCO4)c1`, the IC50 is 17 µM with NCI-H460, 0.25 µM with HL-60, 21.8 µM in the experiment with Detroit 551 and 1.05 µM in experiment [1].
On to `CCOc1cc(O)cc(-c2cc(=O)c3cc(N4CCCC4)ccc3[nH]2)c1`, for which the half-maximal inhibitory concentration (IC50) was determined as 0.59 µM in the experiment with NCI-H460, 0.02 µM in the experiment with HL-60, 13.2 µM in the experiment with Detroit 551 and 0.07 µM in experiment [1].
On to `COc1cc(O)cc(-c2cc(=O)c3cc(N(C)C)ccc3[nH]2)c1`, for which the IC50 in the experiment with NCI-H460 was above 50 µM; with HL-60 it was 0.22 µM; in the experiment with Detroit 551 it was above 50 µM; in experiment [1], 6.15 µM.
Consider `O=c1cc(-c2cc(O)cc(O)c2)[nH]c2cc3c(cc12)OCO3`, for which the IC50 in the experiment on NCI-H460 was above 25 µM; with HL-60 it was 8.71 µM; in experiment [1] it was above 25 µM.
Consider `CCOc1cc(O)cc(-c2cc(=O)c3cc4c(cc3[nH]2)OCO4)c1`, for which the values for the half-inhibitory concentration (IC50) (in the experiment on NCI-H460; in the experiment with HL-60; in experiment [1]) were above 25 µM, 0.5 µM and 25 µM, respectively.
For the compound `O=c1cc(-c2ccccc2O)[nH]c2cc3c(cc12)OCO3`, the half-inhibitory concentration (IC50) worked out at 19.1 µM in the experiment with NCI-H460, 7.62 µM in the experiment on HL-60, 48.9 µM in the experiment on Detroit 551 and 8.04 µM in experiment [1].
For the compound `CC[C@]1(O)C[C@H]2CN(CCc3c([nH]c4ccccc34)[C@@](C(=O)OC)(c3cc4c(cc3OC)N(C=O)[C@H]3[C@@](O)(C(=O)OC)[C@H](OC(C)=O)[C@]5(CC)C=CCN6CC[C@]43[C@@H]65)C2)C1`, the inhibition entry at Tubulin (Homo sapiens) [2], on Tubulin (Sus scrofa) and on Tubulin (Homo sapiens) [3] was “Active” in each case.
For the compound `CC[C@]1(O)C[C@@H]2CN(CCc3c([nH]c4ccccc34)[C@@](C(=O)OC)(c3cc4c(cc3OC)N(C)[C@H]3[C@@](O)(C(=O)OC)[C@H](OC(C)=O)[C@]5(CC)C=CCN6CC[C@]43[C@@H]65)C2)C1`, the inhibition entry on Tubulin (Homo sapiens) [2], on Tubulin (Sus scrofa) and at Tubulin (Homo sapiens) [3] was “Active” throughout.
With `O=c1cc(-c2ccc(O)cc2)[nH]c2cc3c(cc12)OCO3`, the half-inhibitory concentration (IC50) in the experiment on NCI-H460 is above 100 µM; with HL-60, 3.26 µM; in the experiment on Detroit 551, 41 µM; in experiment [1], 22.3 µM.
As for `COc1cc(O)cc(-c2cc(=O)c3cc4c(cc3[nH]2)OCO4)c1`, the IC50 in the experiment on NCI-H460 is above 50 µM; with HL-60, 0.5 µM; with Detroit 551 it was above 50 µM; in experiment [1], above 50 µM.
